Results on eleven compounds are retold here after ChEMBL document CHEMBL2331458, “Examination of the mode of action of the almiramide family of natural products against the kinetoplastid parasite Trypanosoma brucei” (J Nat Prod, 2013).

Series [1] in a line: Cytotoxicity against african green monkey Vero cells. In kind it is cell-based. The note with it: chlorocebus sabaeus, read-out: LD50 (the source's name).
The nature of series [2]: Selectivity index, ratio of LD50 for african green monkey Vero cells to IC50 for Trypanosoma brucei brucei 427-221. It counts as toxicity, cell-based. To be noted: read-out: Ratio LD50/IC50.
The subject of series [3] is Trypanosoma brucei brucei. Briefly: Antiparasitic activity against Trypanosoma brucei brucei 427-221 assessed as growth inhibition after 48 hrs by cellTiter-Glo assay. It counts as functional, organism-based. The note with it: 427-221, 48 h. Summed up:
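T. b. brucei 427-221 was grown at 37 °C and 5% CO2 in HMI-9 with 10% FBS, 10% Serum Plus and penicillin/streptomycin, then seeded at 2×10^4/mL. Compounds were serially diluted in DMSO (1% final) and exposed for 48 h. Viability was read by CellTiter-Glo ATP luminescence. Percent inhibition was normalized to thimerosal (2 µM final) and DMSO controls, and IC50 was derived by curve fitting.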

The structures appear in SMILES notation. Non-standard residues stand in square brackets, D forms with d. Residues, ends and D or L forms follow the SMILES beside them. *: point of attachment. NMeF = CN[C@@H](Cc1ccccc1)C(=O)O; X4 = CC(=O)CCCC[C@@H](C)C(=O)*; Oct(7)enoyl = C=CCCCCCC(=O)*; Oct(7)ynoyl = C#CCCCCCC(=O)*; NMeV = CN[C@H](C(=O)O)C(C)C; Hept6ynoyl = C#CCCCCC(=O)*; X5 = COC(=O)CCCCCCCCN(C)*; NMeA = CN[C@@H](C)C(=O)O; X6 = COC(=O)COCCOCCN(C)*; X3 = C=CCCCCC(=O)*

For the compound `C#CCCCCC(=O)N(C)[C@H](C(=O)N(C)[C@H](C(=O)N(C)[C@H](C(=O)N(C)[C@@H](C)C(=O)N(C)[C@@H](Cc1ccccc1)C(=O)N(C)C)C(C)C)C(C)C)C(C)C` (Hept6ynoyl-[NMeV][NMeV][NMeV][NMeA][NMeF]-NMe2), the CC50 in series [1] came to 156 µM. Besides, the selectivity ratio in series [2] was determined as 120. Further, in series [3], the concentration for half-maximal inhibition (IC50) is 1300 nM.
As for `C#CCCCCC(=O)N(C)[C@H](C(=O)N(C)[C@H](C(=O)N(C)[C@H](C(=O)N(C)[C@@H](C)C(=O)N(C)[C@@H](Cc1ccccc1)C(=O)O)C(C)C)C(C)C)C(C)C` (Hept6ynoyl-[NMeV][NMeV][NMeV][NMeA][NMeF]-OH), the CC50 in series [1] came to 281 µM. In addition, in series [3], the IC50 was more than 13700 nM.
On to `C#CCCCCC(=O)N(C)[C@H](C(=O)N(C)[C@H](C(=O)N(C)[C@H](C(=O)N(C)[C@@H](C)C(=O)N(C)[C@@H](Cc1ccccc1)C(=O)OC)C(C)C)C(C)C)C(C)C` (Hept6ynoyl-[NMeV][NMeV][NMeV][NMeA][NMeF]-OMe), for which the CC50 in series [1] came to 41.4 µM. The selectivity ratio in series [2] is 69. Further, the IC50 in series [3] came out at 600 nM.
On to `C=CCCCCC(=O)N(C)[C@H](C(=O)N(C)[C@H](C(=O)N(C)[C@H](C(=O)N(C)[C@@H](C)C(=O)N(C)[C@@H](Cc1ccccc1)C(=O)O)C(C)C)C(C)C)C(C)C` (X3-[NMeV][NMeV][NMeV][NMeA][NMeF]-OH), for which the CC50 in series [1] is more than 70 µM. Also, in series [2], the selectivity ratio is more than 27. The IC50 in series [3] worked out at 2600 nM.
Take `C=CCCCCC(=O)N(C)[C@H](C(=O)N(C)[C@H](C(=O)N(C)[C@H](C(=O)N(C)[C@@H](C)C(=O)N(C)[C@@H](Cc1ccccc1)C(=O)OC)C(C)C)C(C)C)C(C)C` (X3-[NMeV][NMeV][NMeV][NMeA][NMeF]-OMe): the CC50 in series [1] amounted to 24.7 µM. Further, the selectivity ratio in series [2] amounted to 41. Also, in series [3], the concentration for half-maximal inhibition (IC50) was found to be 600 nM.
Regarding `C=CCCCCCC(=O)N(C)[C@H](C(=O)N(C)[C@H](C(=O)N(C)[C@H](C(=O)N(C)[C@@H](C)C(=O)N(C)[C@@H](Cc1ccccc1)C(=O)O)C(C)C)C(C)C)C(C)C` ({Oct(7)enoyl}-[NMeV][NMeV][NMeV][NMeA][NMeF]-OH), in series [1], the CC50 was 192 µM. Further, the IC50 in series [3] is more than 13700 nM.
`C=CCCCCCC(=O)N(C)[C@H](C(=O)N(C)[C@H](C(=O)N(C)[C@H](C(=O)N(C)[C@@H](C)C(=O)N(C)[C@@H](Cc1ccccc1)C(=O)N(C)CCCCCCCCC(=O)OC)C(C)C)C(C)C)C(C)C` ({Oct(7)enoyl}-[NMeV][NMeV][NMeV][NMeA][NMeF]-X5): the IC50 in series [3] stood at 700 nM.
For `C=CCCCCCC(=O)N(C)[C@H](C(=O)N(C)[C@H](C(=O)N(C)[C@H](C(=O)N(C)[C@@H](C)C(=O)N(C)[C@@H](Cc1ccccc1)C(=O)N(C)CCOCCOCC(=O)OC)C(C)C)C(C)C)C(C)C` ({Oct(7)enoyl}-[NMeV][NMeV][NMeV][NMeA][NMeF]-X6), the half-maximal inhibitory concentration (IC50) in series [3] is 3500 nM.
On to `C#CCCCCCC(=O)N(C)[C@H](C(=O)N(C)[C@H](C(=O)N(C)[C@H](C(=O)N(C)[C@@H](C)C(=O)N(C)[C@@H](Cc1ccccc1)C(=O)N(C)C)C(C)C)C(C)C)C(C)C` ({Oct(7)ynoyl}-[NMeV][NMeV][NMeV][NMeA][NMeF]-NMe2), for which the CC50 in series [1] was 159 µM. Also, in series [2], the selectivity ratio came to 270. Moreover, the IC50 in series [3] amounted to 600 nM.
For `C#CCCCCCC(=O)N(C)[C@H](C(=O)N(C)[C@H](C(=O)N(C)[C@H](C(=O)N(C)[C@@H](C)C(=O)N(C)[C@@H](Cc1ccccc1)C(=O)O)C(C)C)C(C)C)C(C)C` ({Oct(7)ynoyl}-[NMeV][NMeV][NMeV][NMeA][NMeF]-OH), the CC50 in series [1] is more than 68.9 µM. In series [2], the selectivity ratio is more than 6.7. Besides, the IC50 in series [3] amounted to 10300 nM.
For the compound `CC(=O)CCCC[C@@H](C)C(=O)N(C)[C@H](C(=O)N(C)[C@H](C(=O)N[C@H](C(=O)N(C)[C@@H](C)C(=O)N(C)[C@@H](Cc1ccccc1)C(N)=O)C(C)C)C(C)C)C(C)C` [ALMIRAMIDE A] (X4-[NMeV][NMeV]V[NMeA][NMeF]-NH2), in series [1], the CC50 was 113 µM.

A word on the IC50: it is the concentration needed to halve the response being measured.
